≈ marks a conversion by molar mass, not a printed value.
Tests used:
Trichoderma viride = assay: Antifungal activity against Trichoderma viride at 28 degC after 72 hrs; assay type: functional; details: for MIC: Trichoderma viride, 72 h
In short: (§1)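 Filamentous fungi were kept on SDA at 28 °C. Spores from 7-day cultures were suspended in sterile normal saline to about 10⁵ cfu/ml, and about 0.1 ml was spread on SDA plates. Compounds were serially diluted two-fold in DMSO and impregnated on 8 mm discs, with a solvent control disc on each plate. Plates were held at 28 °C for 72 h or more, and inhibition zone diameter was read in mm.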

Staphylococcus aureus = assay: Antibacterial activity against Staphylococcus aureus MSSA 22 at 37 degC after 24 hrs by filter paper disk method; assay type: functional; details: for MIC: Staphylococcus aureus, MSSA 22, 24 h
In short: (§2)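 Compounds were taken from a 1 mg/ml DMSO stock and serially diluted two-fold over a 300 to 18.75 range, then loaded onto sterile 8 mm paper discs. Bacteria were grown overnight in nutrient broth at 37 °C, pelleted, and resuspended in sterile NSS to 10⁵ cfu/ml. About 0.1 ml was spread on NA plates. Plates were incubated 24 h at 37 °C with a solvent control disc, and inhibition zone diameter was read in mm.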

Candida albicans = assay: Antifungal activity against Candida albicans IOA-109 at 37 degC after 18 to 48 hrs; assay type: functional; details: for MIC: Candida albicans, IOA-109
Helminthosporium = assay: Antifungal activity against Helminthosporium oryzae 2537 ICAR at 28 degC after 72 hrs; assay type: functional; details: for MIC: Helminthosporium, 72 h; in short: as §1
Escherichia coli = assay: Antibacterial activity against Escherichia coli K-12 at 37 degC after 24 hrs by filter paper disk method; assay type: functional; details: for MIC: Escherichia coli, K-12, 24 h; in short: as §2
Penicillium sp. = assay: Antifungal activity against Penicillium sp. at 28 degC after 72 hrs; assay type: functional; details: for MIC: Penicillium sp., 72 h; in short: as §1
Salmonella typhimurium = assay: Antibacterial activity against Salmonella Typhimurium MTCC 98 at 37 degC after 24 hrs by filter paper disk method; assay type: functional, Salmonella enterica subsp. enterica serovar Typhimurium; details: for MIC: Salmonella enterica, MTCC 98, 24 h; in short: as §2
Aspergillus niger = assay: Antifungal activity against Aspergillus niger at 28 degC after 72 hrs; assay type: functional; details: for MIC: Aspergillus niger, 72 h; in short: as §1
Bacillus subtilis = assay: Antibacterial activity against Bacillus subtilis ATCC 6051 at 37 degC after 24 hrs by filter paper disk method; assay type: functional; details: for MIC: Bacillus subtilis, ATCC 6051, 24 h; in short: as §2

MIC (Trichoderma viride) [µg/mL]	MIC (Staphylococcus aureus) [µg/mL]	MIC (Candida albicans) [µg/mL]	MIC (Helminthosporium) [µg/mL]	MIC (Escherichia coli) [µg/mL]	MIC (Penicillium sp.) [µg/mL]	MIC (Salmonella typhimurium) [µg/mL]	MIC (Aspergillus niger) [µg/mL]	MIC (Bacillus subtilis) [µg/mL]	SMILES	diameter of the inhibition zone (DIZ) (Trichoderma viride) [mm]	diameter of the inhibition zone (DIZ) (Staphylococcus aureus) [mm]	diameter of the inhibition zone (DIZ) (Candida albicans) [mm]	diameter of the inhibition zone (DIZ) (Helminthosporium) [mm]	diameter of the inhibition zone (DIZ) (Escherichia coli) [mm]	diameter of the inhibition zone (DIZ) (Penicillium sp.) [mm]	diameter of the inhibition zone (DIZ) (Salmonella typhimurium) [mm]	diameter of the inhibition zone (DIZ) (Aspergillus niger) [mm]	diameter of the inhibition zone (DIZ) (Bacillus subtilis) [mm]
75 (≈ 202 µM)	150 (≈ 405 µM)	75 (≈ 202 µM)	150 (≈ 405 µM)	150 (≈ 405 µM)	75 (≈ 202 µM)	75 (≈ 202 µM)	150 (≈ 405 µM)	75 (≈ 202 µM)	CCCCC/C=C\CC[C@H](O)CCCCCCCc1nc2ccccc2[nH]1	8	19	18	11	17	17	12	14	19
37.5 (≈ 90.2 µM)	37.5 (≈ 90.2 µM)	37.5 (≈ 90.2 µM)	75 (≈ 180 µM)	37.5 (≈ 90.2 µM)	37.5 (≈ 90.2 µM)	37.5 (≈ 90.2 µM)	37.5 (≈ 90.2 µM)	37.5 (≈ 90.2 µM)	CCCCCC[C@@H](O)C/C=C\CCCCCCCc1nc2cc([N+](=O)[O-])ccc2[nH]1	9	19	19	15	16	19	12	16	21
75 (≈ 234 µM)	150 (≈ 468 µM)	75 (≈ 234 µM)	150 (≈ 468 µM)	150 (≈ 468 µM)	150 (≈ 468 µM)	75 (≈ 234 µM)	150 (≈ 468 µM)	37.5 (≈ 117 µM)	CCCCC/C=C\CC[C@H](O)CCCCCCCc1ncc[nH]1	6	15	18	12	12	19	12	14	19
37.5 (≈ 93.8 µM)	37.5 (≈ 93.8 µM)	37.5 (≈ 93.8 µM)	75 (≈ 188 µM)	75 (≈ 188 µM)	37.5 (≈ 93.8 µM)	37.5 (≈ 93.8 µM)	37.5 (≈ 93.8 µM)	37.5 (≈ 93.8 µM)	CCCCCCCC/C=C/CCCCCCCc1nc2cc([N+](=O)[O-])ccc2[nH]1	8	21	19	12	20	18	11	15	20
37.5 (≈ 144 µM)	75 (≈ 288 µM)	75 (≈ 288 µM)	150 (≈ 576 µM)	37.5 (≈ 144 µM)	75 (≈ 288 µM)	75 (≈ 288 µM)	37.5 (≈ 144 µM)	75 (≈ 288 µM)	C=CCCCCCCCCc1nc2c([nH]1)CCCC2	7	18	18	11	17	18	11	12	18
37.5 (≈ 129 µM)	37.5 (≈ 129 µM)	37.5 (≈ 129 µM)	75 (≈ 258 µM)	75 (≈ 258 µM)	37.5 (≈ 129 µM)	37.5 (≈ 129 µM)	37.5 (≈ 129 µM)	75 (≈ 258 µM)	C=CCCCCCCCCc1nc2cc(Cl)ccc2[nH]1	10	22	18	15	20	19	14	15	19
75 (≈ 293 µM)	150 (≈ 585 µM)	75 (≈ 293 µM)	150 (≈ 585 µM)	150 (≈ 585 µM)	75 (≈ 293 µM)	75 (≈ 293 µM)	150 (≈ 585 µM)	75 (≈ 293 µM)	C=CCCCCCCCCc1nc2ccccc2[nH]1	7	20	19	13	18	18	16	14	22
37.5 (≈ 92.6 µM)	37.5 (≈ 92.6 µM)	37.5 (≈ 92.6 µM)	75 (≈ 185 µM)	37.5 (≈ 92.6 µM)	37.5 (≈ 92.6 µM)	37.5 (≈ 92.6 µM)	37.5 (≈ 92.6 µM)	75 (≈ 185 µM)	CCCCC/C=C\CC[C@H](O)CCCCCCCc1nc2cc(Cl)ccc2[nH]1	8	21	18	14	19	19	17	14	20
37.5 (≈ 92.6 µM)	37.5 (≈ 92.6 µM)	37.5 (≈ 92.6 µM)	75 (≈ 185 µM)	75 (≈ 185 µM)	37.5 (≈ 92.6 µM)	37.5 (≈ 92.6 µM)	37.5 (≈ 92.6 µM)	75 (≈ 185 µM)	CCCCCC[C@@H](O)C/C=C\CCCCCCCc1nc2cc(Cl)ccc2[nH]1	9	21	18	14	18	19	17	14	19
75 (≈ 202 µM)	150 (≈ 405 µM)	75 (≈ 202 µM)	150 (≈ 405 µM)	150 (≈ 405 µM)	75 (≈ 202 µM)	75 (≈ 202 µM)	150 (≈ 405 µM)	75 (≈ 202 µM)	CCCCCC[C@@H](O)C/C=C\CCCCCCCc1nc2ccccc2[nH]1	8	19	19	13	17	19	12	16	21
37.5 (≈ 100 µM)	75 (≈ 200 µM)	75 (≈ 200 µM)	150 (≈ 400 µM)	150 (≈ 400 µM)	75 (≈ 200 µM)	75 (≈ 200 µM)	37.5 (≈ 100 µM)	75 (≈ 200 µM)	CCCCCC[C@@H](O)C/C=C\CCCCCCCc1nc2c([nH]1)CCCC2	7	17	17	11	15	16	12	12	19
75 (≈ 212 µM)	150 (≈ 423 µM)	75 (≈ 212 µM)	150 (≈ 423 µM)	150 (≈ 423 µM)	75 (≈ 212 µM)	75 (≈ 212 µM)	150 (≈ 423 µM)	75 (≈ 212 µM)	CCCCCCCC/C=C\CCCCCCCc1nc2ccccc2[nH]1	6	18	19	12	16	18	14	16	21
37.5 (≈ 100 µM)	75 (≈ 200 µM)	75 (≈ 200 µM)	150 (≈ 400 µM)	150 (≈ 400 µM)	75 (≈ 200 µM)	75 (≈ 200 µM)	37.5 (≈ 100 µM)	75 (≈ 200 µM)	CCCCC/C=C\CC[C@H](O)CCCCCCCc1nc2c([nH]1)CCCC2	8	16	19	11	16	17	13	12	23

Reference: ChEMBL document CHEMBL1137675, “Convenient one-pot synthesis of novel 2-substituted benzimidazoles, tetrahydrobenzimidazoles and imidazoles and evaluation of their in vitro antibacterial and antifungal activities” (2009)
